Reference: ChEMBL document CHEMBL3351641, “Bradykinin antagonists and thiazolidinone derivatives as new potential anti-cancer compounds” (Bioorg Med Chem, 2014)
One block for each compound: values may come before it. The source made the active and inactive calls. The calls are words filed in the database; no cut-off is given here.

What was measured:
[1] = target: RAC-alpha serine/threonine-protein kinase (Homo sapiens) (UniProt P31749); assay: Inhibition of AKT1 phosphorylation in human U373 cells overexpressing CHI3L1 gene after 24 hrs by Western blot analysis; type: cell-based; settings: U-373MG ATCC
Sequence of RAC-alpha serine/threonine-protein kinase (Homo sapiens) (P31749 whole entry): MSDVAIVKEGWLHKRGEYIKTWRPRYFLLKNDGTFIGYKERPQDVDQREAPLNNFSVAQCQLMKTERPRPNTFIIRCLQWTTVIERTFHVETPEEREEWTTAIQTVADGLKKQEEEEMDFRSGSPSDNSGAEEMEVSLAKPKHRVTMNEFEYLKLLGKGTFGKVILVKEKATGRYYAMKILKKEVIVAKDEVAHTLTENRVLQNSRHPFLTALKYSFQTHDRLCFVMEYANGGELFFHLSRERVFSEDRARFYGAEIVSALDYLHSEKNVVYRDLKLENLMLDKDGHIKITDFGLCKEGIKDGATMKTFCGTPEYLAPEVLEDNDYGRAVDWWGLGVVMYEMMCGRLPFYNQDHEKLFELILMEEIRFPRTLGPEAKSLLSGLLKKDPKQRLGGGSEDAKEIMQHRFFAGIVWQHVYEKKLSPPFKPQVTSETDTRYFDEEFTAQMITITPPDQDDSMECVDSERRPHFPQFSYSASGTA
Outline: (§1)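 293_CHI3L1 or U373 cells seeded in triplicate at 10⁵ cells/well in DMEM/10% FBS and grown to near-confluence. Serum-starved 24 h; U373 then stimulated with 10% FBS. Treated with compound 24 h. Lysates run on 10% SDS–PAGE and blotted for phospho-ERK1/2 or phospho-AKT1 (4 °C overnight), ECL detection. Membranes stripped and reprobed for β-actin.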

[2] = tested on: C6; assay: Cytotoxicity against rat C6 cells assessed as reduction in cell viability after 72 hrs by MTT assay; type: functional, cell-based; settings: C6, 72 h
Outline: (§2)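 Cells seeded in triplicate at 3 × 10³ cells/well: 293_CHI3L1, U373 and C6 in DMEM; UPN1 in alpha-MEM; Granta, JeKo and Mino in RPMI. Compounds added by serial dilution at final 0.01, 0.1, 1, 10 and 100 µM for 72 h. MTT read-out gives viable cells as % of DMSO vehicle control. IC50 is the concentration giving 50% cell death versus control.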

[3] = target: T1, Mitogen-activated protein kinase; ERK1/ERK2 (Homo sapiens) (UniProt P27361+P28482); assay: Inhibition of ERK1/2 phosphorylation in human HEK293 cells overexpressing CHI3L1 gene after 24 hrs by Western blot analysis; type: cell-based; outline: as §1
T1 sequence (P27361 whole entry, looked up): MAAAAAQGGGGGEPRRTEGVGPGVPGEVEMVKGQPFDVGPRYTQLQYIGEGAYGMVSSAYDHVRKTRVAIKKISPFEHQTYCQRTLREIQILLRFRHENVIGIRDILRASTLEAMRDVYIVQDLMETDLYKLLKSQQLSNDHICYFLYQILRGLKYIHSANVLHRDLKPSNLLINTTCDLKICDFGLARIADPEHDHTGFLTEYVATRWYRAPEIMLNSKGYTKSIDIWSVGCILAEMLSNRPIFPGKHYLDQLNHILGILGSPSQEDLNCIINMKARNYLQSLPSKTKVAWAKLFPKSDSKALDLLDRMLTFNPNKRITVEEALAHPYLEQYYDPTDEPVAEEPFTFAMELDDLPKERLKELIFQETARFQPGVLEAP
T1 sequence (P28482 whole entry, looked up): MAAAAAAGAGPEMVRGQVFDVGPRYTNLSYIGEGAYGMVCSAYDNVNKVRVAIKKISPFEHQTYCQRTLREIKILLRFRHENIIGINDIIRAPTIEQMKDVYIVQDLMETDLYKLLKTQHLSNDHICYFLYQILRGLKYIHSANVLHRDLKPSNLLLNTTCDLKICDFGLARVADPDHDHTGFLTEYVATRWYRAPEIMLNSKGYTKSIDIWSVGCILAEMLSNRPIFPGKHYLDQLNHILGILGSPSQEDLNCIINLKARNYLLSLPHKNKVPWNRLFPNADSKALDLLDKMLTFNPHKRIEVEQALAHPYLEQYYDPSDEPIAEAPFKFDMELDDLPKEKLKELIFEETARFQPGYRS

[4] = Cytotoxicity against human Jeko cells assessed as reduction in cell viability after 72 hrs by MTT assay; type: functional, cell-based; settings: JeKo-1, 72 h; outline: as §2
[5] = Cytotoxicity against human U373 cells assessed as reduction in cell viability after 72 hrs by MTT assay; type: functional, cell-based, U-373MG ATCC; settings: U373 MG; outline: as §2
[6] = target: RAC-alpha serine/threonine-protein kinase (Homo sapiens) (UniProt P31749); assay: Inhibition of AKT1 phosphorylation in human HEK293 cells overexpressing CHI3L1 gene after 24 hrs by Western blot analysis; type: cell-based; outline: as §1
[7] = tested on: Granta; assay: Cytotoxicity against human Granta cells assessed as reduction in cell viability after 72 hrs by MTT assay; type: functional, cell-based; outline: as §2
[8] = Cytotoxicity against human UPN1 cells assessed as reduction in cell viability after 72 hrs by MTT assay; type: functional, cell-based; settings: UPN1, 72 h; outline: as §2
[9] = target: T1, Mitogen-activated protein kinase; ERK1/ERK2 (Homo sapiens); assay: Inhibition of ERK1/2 phosphorylation in human U373 cells overexpressing CHI3L1 gene after 24 hrs by Western blot analysis; type: cell-based; settings: U-373MG ATCC; outline: as §1
[10] = tested on: HEK293; assay: Cytotoxicity against HEK293 cells overexpressing CHI3L1 gene assessed as reduction in cell viability after 72 hrs by MTT assay; type: functional, cell-based; settings: Homo sapiens, HEK293, 72 h; outline: as §2
[11] = Antitumor activity against human Small cell lung cancer cells xenografted in mouse assessed as tumor growth inhibition; type: functional, Cancer cell lines
[12] = tested on: C6; assay: Cytotoxicity against rat C6 cells assessed as reduction in cell viability at 1 uM after 72 hrs by MTT assay in presence of temozolomide; type: functional
Outline: (§3)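 U373 or C6 glioma cells seeded in triplicate at 3 × 10³ cells/well in DMEM. Exposed 72 h to temozolomide at final 10, 100, 250, 500 and 1000, alone or combined with 1 µM bradykinin antagonist. MTT read-out gives viability as % of vehicle control. Mean of two experiments run in triplicate.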

[13] = target: RAC-alpha serine/threonine-protein kinase (Homo sapiens) (UniProt P31749); assay: Inhibition of AKT1 phosphorylation in human U373 cells at 10 uM after 24 hrs by Western blot analysis; type: cell-based; settings: U-373MG ATCC; outline: as §1
[14] = target: T1, Mitogen-activated protein kinase; ERK1/ERK2 (Homo sapiens); assay: Inhibition of ERK1/2 phosphorylation in human HEK293 cells overexpressing CHI3L1 gene at 50 uM after 24 hrs by Western blot analysis; type: cell-based; outline: as §1
[15] = Cytotoxicity against human Small cell lung cancer cells assessed as reduction in cell viability after 72 hrs by MTT assay; type: functional, cell-based; settings: Cancer cell lines
[16] = target: RAC-alpha serine/threonine-protein kinase (Homo sapiens) (UniProt P31749); assay: Inhibition of AKT1 phosphorylation in human HEK293 cells overexpressing CHI3L1 gene at 10 uM after 24 hrs by Western blot analysis; type: cell-based; outline: as §1
[17] = tested on: HEK293; assay: Cytotoxicity against HEK293 cells overexpressing CHI3L1 gene assessed as reduction in cell viability at 50 uM after 72 hrs by MTT assay; type: functional, cell-based; settings: Homo sapiens
[18] = (§4) Cytotoxicity against human U373 cells assessed as reduction in cell viability at 1 uM after 72 hrs by MTT assay in presence of temozolomide; type: functional, U-373MG ATCC; outline: as §3
[19] = target: RAC-alpha serine/threonine-protein kinase (Homo sapiens) (UniProt P31749); assay: Inhibition of AKT1 phosphorylation in human HEK293 cells overexpressing CHI3L1 gene at 50 uM after 24 hrs by Western blot analysis; type: cell-based; outline: as §1
[20] = target: T1, Mitogen-activated protein kinase; ERK1/ERK2 (Homo sapiens); assay: Inhibition of ERK1/2 phosphorylation in human HEK293 cells overexpressing CHI3L1 gene at 10 uM after 24 hrs by Western blot analysis; type: cell-based; outline: as §1
[21] = target: T1, Mitogen-activated protein kinase; ERK1/ERK2 (Homo sapiens); assay: Inhibition of ERK1/2 phosphorylation in human U373 cells at 50 uM after 24 hrs by Western blot analysis; type: cell-based; settings: U-373MG ATCC; outline: as §1
[22] = Cytotoxicity against human Mino cells assessed as reduction in cell viability after 72 hrs by MTT assay; type: functional, cell-based; outline: as §2
[23] = tested on: U-373MG ATCC; assay: as §4; type: functional; outline: as §3
[24] = tested on: Mino; assay: Cytotoxicity against human Mino cells assessed as reduction in cell viability at 100 uM after 72 hrs by MTT assay; type: functional, cell-based; outline: as §2
[25] = Cytotoxicity against human UPN1 cells assessed as viable cells at 100 uM after 72 hrs by MTT assay; type: functional; settings: UPN1, 72 h, read-out: Activity; outline: as §2
[26] = tested on: Granta; assay: Cytotoxicity against human Granta cells assessed as reduction in cell viability at 100 uM after 72 hrs by MTT assay; type: functional, cell-based; outline: as §2
[27] = Cytotoxicity against human Jeko cells assessed as viable cells at 100 uM after 72 hrs by MTT assay; type: functional; settings: JeKo-1, 72 h, read-out: Activity; outline: as §2

inhibition [1]: inactive | inhibition [3]: inactive | inhibition [6]: inactive | inhibition [9]: inactive
SMILES: N=C(N)NCCC[C@H](NC(=O)C1CC2CCCCC2N1C(=O)[C@H](NC(=O)[C@H](CO)NC(=O)[C@@H](NC(=O)CNC(=O)[C@@H]1C[C@@H](O)CN1C(=O)[C@@H]1CCCN1C(=O)[C@H](CCCNC(=N)N)NC(=O)[C@@H](CCCNC(=N)N)NC(=O)/C=C/c1c(F)c(F)c(F)c(F)c1F)C1Cc2ccccc2C1)C1Cc2ccccc2C1)C(=O)O (some centres not stated)
IC50 [2]: 37 µM | IC50 [4]: 50.5 µM | IC50 [5]: > 100 µM | IC50 [7]: > 100 µM | IC50 [8]: > 100 µM | IC50 [10]: 67.9 µM

inhibition [13]: Active | inhibition [14]: Active | inhibition [1]: Dose-dependent effect | inhibition [3]: Dose-dependent effect | inhibition [16]: Active | inhibition [6]: Dose-dependent effect | inhibition [9]: Dose-dependent effect | inhibition [19]: Active | inhibition [20]: Active | inhibition [21]: inactive
SMILES: CC1(C)CC(NC(=O)[C@H](Cc2ccc(OCc3c(Cl)cccc3Cl)cc2)NC(=O)/C=C/c2c(F)c(F)c(F)c(F)c2F)CC(C)(C)N1
TGI [11]: 91% | Activity [12]: 80% | IC50 [2]: 4 µM | IC50 [15]: 1.8 µM | inhibition [17]: Active | Activity [18]: 80% | IC50 [4]: 49.3 µM | IC50 [5]: 3.3 µM | IC50 [7]: 63.3 µM | IC50 [8]: > 100 µM | IC50 [10]: 3.8 µM

SMILES: CN(C)c1ccc(C2CC(c3ccc(Cl)cc3)=NN2C2=NC(=O)/C(=C3/C(=O)Nc4ccc(Br)cc43)S2)cc1 (configuration not stated)
IC50 [22]: 0.16 µM

SMILES: O=C1N=C(N2N=C(c3ccccc3)CC2c2ccc(Cl)cc2)S/C1=C1\C(=O)Nc2ccccc21 (configuration not stated)
IC50 [4]: > 100 µM | IC50 [7]: > 100 µM | IC50 [8]: > 100 µM

SMILES: O=C1N=C(N2N=C(c3ccc(Cl)cc3)CC2c2ccc(Cl)cc2)S/C1=C1\C(=O)Nc2ccc(Cl)cc21 (configuration not stated)
IC50 [2]: 1.22 µM | IC50 [22]: 80.7 µM

SMILES: CC1(C)CC(NC(=O)[C@H](Cc2ccc(OCc3c(Cl)cccc3Cl)cc2)NC(=O)OCC2c3ccccc3-c3ccccc32)CC(C)(C)N1
Activity [12]: inactive | IC50 [2]: 15 µM | Activity [23]: inactive | IC50 [4]: 52.3 µM | IC50 [5]: 20 µM | IC50 [7]: 41.2 µM | IC50 [8]: > 100 µM | IC50 [10]: 25.8 µM

SMILES: COc1ccc(-c2nnc(NC(=O)CN3C(=O)S/C(=C\c4ccc(N(C)C)cc4)C3=O)o2)cc1
IC50 [4]: > 100 µM | IC50 [7]: > 100 µM | IC50 [8]: > 100 µM

SMILES: O=C1N=C(N2N=C(c3ccc(Cl)cc3)CC2c2ccc(Cl)cc2)S/C1=C1\C(=O)Nc2ccc(Br)cc21 (configuration not stated)
IC50 [22]: 0.73 µM

SMILES: O=C1N=C(N2N=C(c3ccc(Br)cc3)CC2c2ccc(Cl)cc2)S/C1=C1\C(=O)Nc2ccc(Cl)cc21 (configuration not stated)
IC50 [22]: 7.4 µM

SMILES: O=C1N=C(N2N=C(c3ccc(Br)cc3)CC2c2ccc(Cl)cc2)S/C1=C1\C(=O)Nc2ccccc21 (configuration not stated)
IC50 [22]: 10 µM

SMILES: O=C1N=C(N2N=C(c3ccc(Cl)cc3)CC2c2ccc(Cl)cc2)S/C1=C1\C(=O)Nc2ccccc21 (configuration not stated)
Activity [24]: inactive | viability at 100 µM [25]: 60% | Activity [26]: inactive | IC50 [22]: 68.2 µM | viability at 100 µM [27]: 60%

SMILES: COc1ccc(NC(=O)COc2ccc(Cl)cc2/C=C2\SC(=S)N(Nc3nc4ccccc4s3)C2=O)cc1
IC50 [22]: 55.3 µM

SMILES: O=C1N=C(Nc2ccc(O)cc2)S/C1=C\c1ccc(Cl)cc1
IC50 [4]: > 100 µM | IC50 [7]: > 100 µM | IC50 [8]: > 100 µM | IC50 [22]: 61.2 µM

SMILES: O=C1N=C(N2N=C(c3ccc(Br)cc3)CC2c2ccc(Cl)cc2)S/C1=C1\C(=O)Nc2ccc(Br)cc21 (configuration not stated)
IC50 [22]: 0.27 µM
